This passage reports Activity and activity results from ChEMBL document CHEMBL4043093, “2-Oxo-3, 4-dihydropyrimido[4, 5-d]pyrimidinyl derivatives as new irreversible pan fibroblast growth factor receptor (FGFR) inhibitors” (Eur J Med Chem, 2017).

The subject of data set [1] is Tyrosine-protein kinase ABL1 (Homo sapiens), P00519 [Y253F]. Kind of data set: Inhibition of human phosphorylated ABL1 Y253F mutant (S229 to K512 residues) expressed in HEK293 cells assessed as residual activity at 1000 nM after 30 mins by Kinomescan method relative to control. It counts as cell-based. In outline: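 Single-point screen at a fixed 1 µM, run within a 456-kinase DiscoveRx KINOMEscan panel. Each kinase's read-out is Percent Control, i.e. signal relative to a control without compound. Hits were scored by a Percent Control < 35 cut-off, and an S(35) selectivity score was calculated across the non-mutant kinases.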

Data set [2] concerns the target Ephrin type-A receptor 5 (Homo sapiens) (UniProt P54756). Kind of data set: Inhibition of wild-type human partial length EPHA5 (T627 to V930 residues) expressed in Escherichia coli BL21 assessed as residual activity at 1000 nM after 30 mins by Kinomescan method relative to control.
In data set [3] the target is TRAF2 and NCK-interacting protein kinase (Homo sapiens) (UniProt Q9UKE5). Kind of data set: Inhibition of wild-type human partial length TNIK (D4 to K311 residues) expressed in Escherichia coli BL21 assessed as residual activity at 1000 nM after 30 mins by Kinomescan method relative to control.
Chain of TRAF2 and NCK-interacting protein kinase (Homo sapiens) (Q9UKE5 whole entry, looked up, the tested form may be a part): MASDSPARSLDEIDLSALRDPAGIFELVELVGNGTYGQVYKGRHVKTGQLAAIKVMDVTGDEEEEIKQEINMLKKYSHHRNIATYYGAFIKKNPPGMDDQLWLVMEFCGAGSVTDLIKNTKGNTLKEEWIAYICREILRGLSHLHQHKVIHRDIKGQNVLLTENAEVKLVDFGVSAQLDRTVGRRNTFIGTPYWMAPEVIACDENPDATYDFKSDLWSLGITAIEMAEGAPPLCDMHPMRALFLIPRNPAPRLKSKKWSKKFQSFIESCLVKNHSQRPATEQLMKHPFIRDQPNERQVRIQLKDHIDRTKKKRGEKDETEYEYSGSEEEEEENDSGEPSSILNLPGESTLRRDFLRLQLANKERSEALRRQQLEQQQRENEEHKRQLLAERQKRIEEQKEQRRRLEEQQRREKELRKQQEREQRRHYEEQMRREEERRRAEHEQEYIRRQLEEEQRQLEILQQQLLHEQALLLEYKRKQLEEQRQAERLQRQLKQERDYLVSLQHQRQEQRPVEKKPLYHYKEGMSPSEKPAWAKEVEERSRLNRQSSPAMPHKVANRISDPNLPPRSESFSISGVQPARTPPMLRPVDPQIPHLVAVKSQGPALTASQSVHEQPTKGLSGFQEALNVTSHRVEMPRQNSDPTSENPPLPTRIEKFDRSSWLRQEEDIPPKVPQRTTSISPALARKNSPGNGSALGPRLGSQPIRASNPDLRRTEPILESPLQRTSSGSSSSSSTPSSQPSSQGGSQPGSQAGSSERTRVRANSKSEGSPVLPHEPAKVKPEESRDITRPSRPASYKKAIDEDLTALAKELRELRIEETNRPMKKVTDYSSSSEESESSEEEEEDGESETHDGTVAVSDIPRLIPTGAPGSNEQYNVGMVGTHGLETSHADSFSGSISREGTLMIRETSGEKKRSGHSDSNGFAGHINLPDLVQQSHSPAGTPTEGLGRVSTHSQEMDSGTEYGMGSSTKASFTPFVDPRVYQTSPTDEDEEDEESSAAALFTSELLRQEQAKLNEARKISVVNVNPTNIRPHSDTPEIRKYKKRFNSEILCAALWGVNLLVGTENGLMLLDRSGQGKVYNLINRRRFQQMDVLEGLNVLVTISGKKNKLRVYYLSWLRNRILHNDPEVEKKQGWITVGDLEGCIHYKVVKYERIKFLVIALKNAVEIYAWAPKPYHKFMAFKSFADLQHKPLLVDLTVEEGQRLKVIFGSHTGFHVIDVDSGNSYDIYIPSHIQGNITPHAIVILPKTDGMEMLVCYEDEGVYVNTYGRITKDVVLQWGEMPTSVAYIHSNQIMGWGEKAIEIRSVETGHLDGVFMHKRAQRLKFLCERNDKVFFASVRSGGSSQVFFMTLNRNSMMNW
The target in data set [4] is Calcium/calmodulin-dependent protein kinase type II subunit delta (Homo sapiens) (UniProt Q13557). Kind of data set: Inhibition of wild-type human partial length CAMK2D (M1 to E329 residues) expressed in Escherichia coli BL21 assessed as residual activity at 1000 nM after 30 mins by Kinomescan method relative to control.
Chain of Calcium/calmodulin-dependent protein kinase type II subunit delta (Homo sapiens) (Q13557 whole entry, the tested form may be a part): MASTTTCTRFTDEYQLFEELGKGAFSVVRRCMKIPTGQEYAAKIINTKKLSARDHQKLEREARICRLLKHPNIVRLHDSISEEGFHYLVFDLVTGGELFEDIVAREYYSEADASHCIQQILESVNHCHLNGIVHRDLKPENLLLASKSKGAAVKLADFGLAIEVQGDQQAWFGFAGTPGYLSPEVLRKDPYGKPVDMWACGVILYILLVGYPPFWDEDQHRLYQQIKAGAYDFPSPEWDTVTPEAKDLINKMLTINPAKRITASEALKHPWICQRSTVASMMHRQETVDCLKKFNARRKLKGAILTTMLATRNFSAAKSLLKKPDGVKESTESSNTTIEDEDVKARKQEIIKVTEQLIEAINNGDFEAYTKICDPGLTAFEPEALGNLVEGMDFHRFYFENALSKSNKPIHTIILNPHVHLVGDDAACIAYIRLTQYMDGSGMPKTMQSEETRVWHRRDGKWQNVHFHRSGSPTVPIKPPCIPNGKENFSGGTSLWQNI
The test system of data set [5] is eIF-2-alpha kinase GCN2 (Homo sapiens), Q9P2K8 [S808G]. The experiment in a line: Inhibition of wild-type human partial length GCN2 kinase domain 2 (R585 to T1018 residues) S808G mutant expressed in Escherichia coli BL21 assessed as residual activity at 1000 nM after 30 mins by Kinomescan method relative to control.
For data set [6], the target named is Non-receptor tyrosine-protein kinase TYK2 (Homo sapiens) (UniProt P29597). Kind of data set: Inhibition of wild-type human partial length TYK2 JH1 catalytic domain (V877 to C1187 residues) expressed in HEK293 cells assessed as residual activity at 1000 nM after 30 mins by Kinomescan method relative to control. It counts as cell-based.
For data set [7], the system named is Tyrosine-protein kinase ABL1 (Homo sapiens), P00519 [T315I]. The experiment in a line: Inhibition of human non-phosphorylated ABL1 T315I mutant (S229 to K512 residues) expressed in HEK293 cells assessed as residual activity at 1000 nM after 30 mins by Kinomescan method relative to control. Type of data set: cell-based. In outline: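 KINOMEscan binding panel of 456 kinases, with the test compound at a single concentration of 1 µM. Read-out is Percent Control.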

Data set [8] deals with Protein kinase C iota type (Homo sapiens) (UniProt P41743). The experiment in a line: Inhibition of wild-type human partial length PRKCI (H215 to V587 residues) expressed in HEK293 cells assessed as residual activity at 1000 nM after 30 mins by Kinomescan method relative to control. It counts as cell-based.
Chain of Protein kinase C iota type (Homo sapiens) (P41743 whole entry, the tested form may be a part): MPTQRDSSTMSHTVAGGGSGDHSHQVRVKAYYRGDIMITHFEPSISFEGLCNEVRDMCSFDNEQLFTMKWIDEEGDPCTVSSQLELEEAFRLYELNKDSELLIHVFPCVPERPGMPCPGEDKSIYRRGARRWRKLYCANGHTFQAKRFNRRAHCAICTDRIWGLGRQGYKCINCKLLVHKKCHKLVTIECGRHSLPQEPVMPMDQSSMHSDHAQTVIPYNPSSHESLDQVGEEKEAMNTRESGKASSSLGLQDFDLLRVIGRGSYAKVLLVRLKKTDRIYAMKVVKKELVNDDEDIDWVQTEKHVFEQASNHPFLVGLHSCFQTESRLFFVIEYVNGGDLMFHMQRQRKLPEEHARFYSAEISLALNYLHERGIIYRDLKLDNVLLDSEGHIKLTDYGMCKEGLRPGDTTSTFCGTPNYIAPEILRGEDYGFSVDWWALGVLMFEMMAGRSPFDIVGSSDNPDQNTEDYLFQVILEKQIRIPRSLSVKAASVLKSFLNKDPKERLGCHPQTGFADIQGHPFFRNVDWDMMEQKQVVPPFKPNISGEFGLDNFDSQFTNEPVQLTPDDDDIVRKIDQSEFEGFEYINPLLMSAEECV
For data set [9], the target named is Ribosomal protein S6 kinase alpha-5 (Homo sapiens) (UniProt O75582). Kind of data set: Inhibition of wild-type human partial length C-terminal RPS6KA5 kinase domain 2 (V390 to T718 residues) expressed in Escherichia coli BL21 assessed as residual activity at 1000 nM after 30 mins by Kinomescan method relative to control.
Chain of Ribosomal protein S6 kinase alpha-5 (Homo sapiens) (O75582 whole entry, looked up, the tested form may be a part): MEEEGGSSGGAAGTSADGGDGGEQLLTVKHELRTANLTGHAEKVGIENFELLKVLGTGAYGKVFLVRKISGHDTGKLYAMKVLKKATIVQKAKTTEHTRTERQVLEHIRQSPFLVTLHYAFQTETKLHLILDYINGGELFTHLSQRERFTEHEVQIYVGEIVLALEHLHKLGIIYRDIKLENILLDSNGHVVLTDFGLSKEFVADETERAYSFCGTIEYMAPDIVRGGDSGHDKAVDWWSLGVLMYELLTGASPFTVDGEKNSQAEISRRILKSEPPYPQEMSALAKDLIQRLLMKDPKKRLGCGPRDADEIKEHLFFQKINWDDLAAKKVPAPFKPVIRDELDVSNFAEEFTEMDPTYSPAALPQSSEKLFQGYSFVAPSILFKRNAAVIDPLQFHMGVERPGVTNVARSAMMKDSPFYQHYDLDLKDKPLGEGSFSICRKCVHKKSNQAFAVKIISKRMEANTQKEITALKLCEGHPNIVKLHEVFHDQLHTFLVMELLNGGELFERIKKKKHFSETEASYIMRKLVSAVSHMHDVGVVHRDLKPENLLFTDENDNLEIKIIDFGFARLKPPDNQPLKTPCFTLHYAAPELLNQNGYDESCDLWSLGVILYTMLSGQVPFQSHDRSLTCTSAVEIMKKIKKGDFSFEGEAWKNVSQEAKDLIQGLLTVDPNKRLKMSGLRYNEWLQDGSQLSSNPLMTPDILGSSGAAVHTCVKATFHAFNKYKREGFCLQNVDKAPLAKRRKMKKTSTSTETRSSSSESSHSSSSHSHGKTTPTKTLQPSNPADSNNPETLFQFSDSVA
Data set [10] addresses Mitogen-activated protein kinase 3 (Homo sapiens) (UniProt P27361). The experiment in a line: Inhibition of wild-type human full length ERK1 (M1 to P379 residues) expressed in Escherichia coli BL21 assessed as residual activity at 1000 nM after 30 mins by Kinomescan method relative to control. The essentials:
(§1)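 Single-concentration screen at 1 µM across a 456-kinase KINOMEscan panel. The read-out is Percent Control for each kinase.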

Data set [11] deals with MAP/microtubule affinity-regulating kinase 3 (Homo sapiens) (UniProt P27448). The experiment in a line: Inhibition of wild-type human full length MARK3 (M1 to L729 residues) expressed in Escherichia coli BL21 assessed as residual activity at 1000 nM after 30 mins by Kinomescan method relative to control. In outline: as §1
Data set [12] deals with Dual specificity mitogen-activated protein kinase kinase 5 (Homo sapiens) (UniProt Q13163). The experiment in a line: Inhibition of wild-type human partial length MEK5 (L98 to P448 residues) expressed in HEK293 cells assessed as residual activity at 1000 nM after 30 mins by Kinomescan method relative to control. Type of data set: cell-based.
Chain of Dual specificity mitogen-activated protein kinase kinase 5 (Homo sapiens) (Q13163 whole entry, the tested form may be a part): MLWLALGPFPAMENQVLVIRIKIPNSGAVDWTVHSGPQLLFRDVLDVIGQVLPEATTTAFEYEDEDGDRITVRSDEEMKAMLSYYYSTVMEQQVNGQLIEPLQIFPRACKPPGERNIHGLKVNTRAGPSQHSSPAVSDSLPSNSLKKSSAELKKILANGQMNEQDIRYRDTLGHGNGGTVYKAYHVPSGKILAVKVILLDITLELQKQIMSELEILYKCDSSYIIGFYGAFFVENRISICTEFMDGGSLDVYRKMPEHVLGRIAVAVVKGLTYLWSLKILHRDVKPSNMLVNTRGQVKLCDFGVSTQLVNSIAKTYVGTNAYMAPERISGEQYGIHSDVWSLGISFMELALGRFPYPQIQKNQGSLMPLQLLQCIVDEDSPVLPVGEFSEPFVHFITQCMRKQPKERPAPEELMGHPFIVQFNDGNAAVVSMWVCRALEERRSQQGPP
In data set [13] the target is Transient receptor potential cation channel subfamily M member 6 (Homo sapiens) (UniProt Q9BX84). The experiment in a line: Inhibition of wild-type human partial length TRPM6 (Q1723 to I1998 residues) expressed in HEK293 cells assessed as residual activity at 1000 nM after 30 mins by Kinomescan method relative to control. Type of data set: cell-based.
Data set [14] has as its target 5'-AMP-activated protein kinase catalytic subunit alpha-2 (Homo sapiens) (UniProt P54646). Kind of data set: Inhibition of wild-type human partial length AMPK alpha2 (M1 to E306 residues) expressed in Escherichia coli BL21 assessed as residual activity at 1000 nM after 30 mins by Kinomescan method relative to control.
Data set [15] has as its target Protein-tyrosine kinase 6 (Homo sapiens) (UniProt Q13882). Kind of data set: Inhibition of wild-type human partial length BRK (L166 to T451 residues) expressed in Escherichia coli BL21 assessed as residual activity at 1000 nM after 30 mins by Kinomescan method relative to control.
The target in data set [16] is Hepatocyte growth factor receptor (Homo sapiens) (UniProt P08581). Kind of data set: Inhibition of wild-type human partial length MET (D1010 to S1367 residues) expressed in Escherichia coli BL21 assessed as residual activity at 1000 nM after 30 mins by Kinomescan method relative to control.
The target of data set [17] is Serine/threonine-protein kinase WNK2 (Homo sapiens) (UniProt Q9Y3S1). Kind of data set: Inhibition of wild-type human partial length WNK2 (V47 to D482 residues) expressed in HEK293 cells assessed as residual activity at 1000 nM after 30 mins by Kinomescan method relative to control. It counts as cell-based.
In data set [18] the target is Uncharacterized serine/threonine-protein kinase SBK3 (Homo sapiens) (UniProt P0C264). Kind of data set: Inhibition of wild-type human partial length SgK110 (L22 to R329 residues) expressed in Escherichia coli BL21 assessed as residual activity at 1000 nM after 30 mins by Kinomescan method relative to control.
Chain of Uncharacterized serine/threonine-protein kinase SBK3 (Homo sapiens) (P0C264 whole entry, the tested form may be a part): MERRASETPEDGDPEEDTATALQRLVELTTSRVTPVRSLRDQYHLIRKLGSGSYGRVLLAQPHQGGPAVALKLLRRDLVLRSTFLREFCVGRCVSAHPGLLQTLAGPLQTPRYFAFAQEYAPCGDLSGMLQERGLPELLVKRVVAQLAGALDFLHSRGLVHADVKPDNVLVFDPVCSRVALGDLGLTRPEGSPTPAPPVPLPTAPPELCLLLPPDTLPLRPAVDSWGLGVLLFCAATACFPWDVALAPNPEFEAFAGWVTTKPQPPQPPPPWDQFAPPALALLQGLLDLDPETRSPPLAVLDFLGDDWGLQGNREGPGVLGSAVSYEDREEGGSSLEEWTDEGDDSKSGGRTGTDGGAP
For data set [19], the target named is Death-associated protein kinase 1 (Homo sapiens) (UniProt P53355). The experiment in a line: Inhibition of wild-type human partial length DAPK1 (M1 to F296 residues) expressed in Escherichia coli BL21 assessed as residual activity at 1000 nM after 30 mins by Kinomescan method relative to control.
The target of data set [20] is Tyrosine-protein kinase Lyn (Homo sapiens) (UniProt P07948). The experiment in a line: Inhibition of wild-type human partial length LYN (C219 to Q511 residues) expressed in Escherichia coli BL21 assessed as residual activity at 1000 nM after 30 mins by Kinomescan method relative to control.
Data set [21] addresses PDGFRB (platelet-derived growth factor receptor beta) (Homo sapiens, UniProt P09619). The experiment in a line: Inhibition of wild-type human partial length PDGFRB (V582 to Y1009 residues) expressed in Escherichia coli BL21 assessed as residual activity at 1000 nM after 30 mins by Kinomescan method relative to control. To be noted: read-out: Activity.

Chain of Protein-tyrosine kinase 6 (Homo sapiens) (Q13882 whole entry, looked up, the tested form may be a part): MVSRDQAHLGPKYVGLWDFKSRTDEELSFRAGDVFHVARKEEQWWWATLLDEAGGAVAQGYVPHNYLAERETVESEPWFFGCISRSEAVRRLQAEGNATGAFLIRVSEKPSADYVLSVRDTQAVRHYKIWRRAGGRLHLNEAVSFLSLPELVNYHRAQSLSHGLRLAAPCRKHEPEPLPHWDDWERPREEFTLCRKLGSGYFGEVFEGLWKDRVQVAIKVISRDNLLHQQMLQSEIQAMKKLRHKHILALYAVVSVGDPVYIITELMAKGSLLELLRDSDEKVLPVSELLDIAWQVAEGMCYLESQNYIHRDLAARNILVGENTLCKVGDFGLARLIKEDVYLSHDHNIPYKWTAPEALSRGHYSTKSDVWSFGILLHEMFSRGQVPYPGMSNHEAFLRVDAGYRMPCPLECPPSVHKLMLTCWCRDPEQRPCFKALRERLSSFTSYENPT
Chain of Mitogen-activated protein kinase 3 (Homo sapiens) (P27361 whole entry, the tested form may be a part): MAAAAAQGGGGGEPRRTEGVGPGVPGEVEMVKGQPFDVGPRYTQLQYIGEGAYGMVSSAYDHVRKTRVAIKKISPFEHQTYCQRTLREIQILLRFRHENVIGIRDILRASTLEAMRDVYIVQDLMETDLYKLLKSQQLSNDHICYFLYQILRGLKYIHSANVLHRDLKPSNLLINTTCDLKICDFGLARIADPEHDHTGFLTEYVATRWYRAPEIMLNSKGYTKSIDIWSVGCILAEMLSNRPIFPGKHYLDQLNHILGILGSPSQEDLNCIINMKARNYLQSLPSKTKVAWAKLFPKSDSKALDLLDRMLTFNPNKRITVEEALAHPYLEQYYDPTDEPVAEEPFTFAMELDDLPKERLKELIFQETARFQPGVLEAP

Regarding `COc1cc(OC)c(Cl)c(N2Cc3cnc(Nc4ccc(F)cc4)nc3N(C3CCN(C(=O)/C=C/CN(C)C)CC3)C2=O)c1Cl`, the Activity in [1] was found to be 38%; in [2] it was 100%; in data set [3], 94%; in data set [4] it was 100%; in [5], 46%; in [6], 83%. Moreover, the Activity was 100% in data set [7]; 100% in [8]; 100% in data set [9]; 100% in [10]; 99% in data set [11]; 90% in [12]. Further, the Activity turned out to be 100% in data set [13]; 89% in data set [14]; 100% in data set [15]; 96% in [16]; 96% in data set [17]; 100% in [18]. Further, the Activity in [19] is 100%; in [20], 7.6%. The activity at 0.5 h, 1 µM in [21] amounted to 1.5%.
